Assay results as given in ChEMBL document CHEMBL1148485, “Synthesis and biological evaluation of new selective cytotoxic cyclolignans derived from podophyllotoxin” (J Med Chem, 2004).

How the values were obtained:
[1] = test system: A549; experiment: In vitro cytotoxicity against A-549 (human lung carcinoma) cell line.; format: functional, cell-based; details: Homo sapiens, A549
[2] = test system: HeLa; experiment: Tested for effect of compound on G2/M cell cycle phase and apoptosis in HeLa cells at a dose of 10E-6 for 48 hr; format: functional, Homo sapiens
Method in brief: (§1)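 HeLa cells were grown in DMEM with 10% heat-inactivated FCS and 2 mM L-glutamine at 37 °C in 5% CO2. They were exposed to 10^-6 to 10^-8 M for 24, 48 or 72 h. Then (3-5)×10^5 cells were fixed overnight in 70% ethanol at 4 °C, PBS-washed, and given 1 mg/mL RNase A plus 20 µg/mL propidium iodide for 1 h at room temperature. DNA content was read by flow cytometry. Sub-G1 (hypodiploid) % counted as apoptotic. Untreated controls were run in parallel. Representative of three independent experiments.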

[3] = test system: HT-29; experiment: In vitro cytotoxicity against HT-29 (human colon carcinoma) cell line.; format: functional, cell-based; details: Homo sapiens, HT-29
[4] = test system: HeLa; experiment: Tested for effect of compound on Sub-G1 cell cycle phase and apoptosis in HeLa cells at a dose of 10E-6 for 24 hr; format: functional, Homo sapiens
Method in brief: (§2)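 HeLa cells grown in DMEM with 10% heat-inactivated FCS, 2 mM L-glutamine, penicillin and gentamicin at 37 °C, 5% CO2. Exposed to compound at 10^-6 to 10^-8 M for 24, 48 or 72 h, untreated controls run in parallel. (3-5) × 10^5 cells fixed overnight in 70% ethanol at 4 °C, then RNase A plus propidium iodide. Phase fractions measured by flow cytometry, with sub-G1 (hypodiploid) cells counted as apoptotic. Three independent experiments.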

[5] = test system: HeLa; experiment: Tested for effect of compound on Sub-G1 cell cycle phase and apoptosis in HeLa cells at a dose of 10E-6 for 48 hr; format: functional, Homo sapiens; method in brief: as §2
[6] = test system: HeLa; experiment: Tested for effect of compound on Sub-G1 cell cycle phase and apoptosis in HeLa cells at a dose of 10E-6 for 72 hr; format: functional, Homo sapiens; method in brief: as §2
[7] = test system: HeLa; experiment: Tested for effect of compound on Sub-G1 cell cycle phase and apoptosis in HeLa cells at a dose of 10E-7 for 24 hr; format: functional, Homo sapiens; method in brief: as §2
[8] = test system: HeLa; experiment: Tested for effect of compound on Sub-G1 cell cycle phase and apoptosis in HeLa cells at a dose of 10E-7 for 48 hr; format: functional, Homo sapiens; method in brief: as §2
[9] = test system: HeLa; experiment: Tested for effect of compound on Sub-G1 cell cycle phase and apoptosis in HeLa cells at a dose of 10E-7 for 72 hr; format: functional, Homo sapiens; method in brief: as §2
[10] = test system: HeLa; experiment: Tested for effect of compound on Sub-G1 cell cycle phase and apoptosis in HeLa cells at a dose of 10E-8 for 24 hr; format: functional, Homo sapiens; method in brief: as §2
[11] = test system: HeLa; experiment: Tested for effect of compound on Sub-G1 cell cycle phase and apoptosis in HeLa cells at a dose of 10E-8 for 48 hr; format: functional, Homo sapiens; method in brief: as §2
[12] = test system: HeLa; experiment: Tested for effect of compound on Sub-G1 cell cycle phase and apoptosis in HeLa cells at a dose of 10E-8 for 72 hr; format: functional, Homo sapiens; method in brief: as §2
[13] = test system: HeLa; experiment: Tested for effect of compound on G2/M cell cycle phase and apoptosis in HeLa cells at a dose of 10E-8 for 24 hr; format: functional, Homo sapiens; method in brief: as §2
[14] = test system: HeLa; experiment: Tested for effect of compound on G2/M cell cycle phase and apoptosis in HeLa cells at a dose of 10E-8 for 48 hr; format: functional, Homo sapiens; method in brief: as §2
[15] = test system: HeLa; experiment: Tested for effect of compound on G2/M cell cycle phase and apoptosis in HeLa cells at a dose of 10E-8 for 72 hr; format: functional, Homo sapiens; method in brief: as §2
[16] = test system: HeLa; experiment: Tested for effect of compound on S cell cycle phase and apoptosis in HeLa cells at a dose of 10E-6 for 24 hr; format: functional, Homo sapiens; method in brief: as §2
[17] = test system: HeLa; experiment: Tested for effect of compound on S cell cycle phase and apoptosis in HeLa cells at a dose of 10E-6 for 48 hr; format: functional, Homo sapiens; method in brief: as §2
[18] = test system: HeLa; experiment: Tested for effect of compound on S cell cycle phase and apoptosis in HeLa cells at a dose of 10E-6 for 72 hr; format: functional, Homo sapiens; method in brief: as §2
[19] = test system: HeLa; experiment: Tested for effect of compound on S cell cycle phase and apoptosis in HeLa cells at a dose of 10E-7 for 24 hr; format: functional, Homo sapiens; method in brief: as §2
[20] = test system: HeLa; experiment: Tested for effect of compound on S cell cycle phase and apoptosis in HeLa cells at a dose of 10E-7 for 48 hr; format: functional, Homo sapiens; method in brief: as §2
[21] = test system: HeLa; experiment: Tested for effect of compound on S cell cycle phase and apoptosis in HeLa cells at a dose of 10E-7 for 72 hr; format: functional, Homo sapiens; method in brief: as §2
[22] = test system: HeLa; experiment: Tested for effect of compound on S cell cycle phase and apoptosis in HeLa cells at a dose of 10E-8 for 24 hr; format: functional, Homo sapiens; method in brief: as §2
[23] = test system: HeLa; experiment: Tested for effect of compound on S cell cycle phase and apoptosis in HeLa cells at a dose of 10E-8 for 48 hr; format: functional, Homo sapiens; method in brief: as §2
[24] = test system: HeLa; experiment: Tested for effect of compound on S cell cycle phase and apoptosis in HeLa cells at a dose of 10E-8 for 72 hr; format: functional, Homo sapiens; method in brief: as §2
[25] = test system: HeLa; experiment: Tested for effect of compound on G0/G1 cell cycle phase and apoptosis in HeLa cells at a dose of 10E-6 for 24 hr; format: functional, Homo sapiens; method in brief: as §1
[26] = test system: HeLa; experiment: Tested for effect of compound on G0/G1 cell cycle phase and apoptosis in HeLa cells at a dose of 10E-6 for 48 hr; format: functional, Homo sapiens; method in brief: as §1
[27] = test system: HeLa; experiment: Tested for effect of compound on G0/G1 cell cycle phase and apoptosis in HeLa cells at a dose of 10E-6 for 72 hr; format: functional, Homo sapiens; method in brief: as §1
[28] = test system: HeLa; experiment: Tested for effect of compound on G0/G1 cell cycle phase and apoptosis in HeLa cells at a dose of 10E-7 for 24 hr; format: functional, Homo sapiens; method in brief: as §1
[29] = test system: HeLa; experiment: Tested for effect of compound on G0/G1 cell cycle phase and apoptosis in HeLa cells at a dose of 10E-7 for 48 hr; format: functional, Homo sapiens; method in brief: as §1
[30] = test system: HeLa; experiment: Tested for effect of compound on G0/G1 cell cycle phase and apoptosis in HeLa cells at a dose of 10E-7 for 72 hr; format: functional, Homo sapiens; method in brief: as §1
[31] = test system: HeLa; experiment: Tested for effect of compound on G0/G1 cell cycle phase and apoptosis in HeLa cells at a dose of 10E-8 for 24 hr; format: functional, Homo sapiens; method in brief: as §1
[32] = test system: HeLa; experiment: Tested for effect of compound on G0/G1 cell cycle phase and apoptosis in HeLa cells at a dose of 10E-8 for 48 hr; format: functional, Homo sapiens; method in brief: as §1
[33] = test system: HeLa; experiment: Tested for effect of compound on G0/G1 cell cycle phase and apoptosis in HeLa cells at a dose of 10E-8 for 72 hr; format: functional, Homo sapiens; method in brief: as §1
[34] = test system: HeLa; experiment: Tested for effect of compound on G2/M cell cycle phase and apoptosis in HeLa cells at a dose of 10E-6 for 24 hr; format: functional, Homo sapiens; method in brief: as §1
[35] = test system: HeLa; experiment: Tested for effect of compound on G2/M cell cycle phase and apoptosis in HeLa cells at a dose of 10E-6 for 72 hr; format: functional, Homo sapiens; method in brief: as §2
[36] = test system: HeLa; experiment: Tested for effect of compound on G2/M cell cycle phase and apoptosis in HeLa cells at a dose of 10E-7 for 24 hr; format: functional, Homo sapiens; method in brief: as §2
[37] = test system: HeLa; experiment: Tested for effect of compound on G2/M cell cycle phase and apoptosis in HeLa cells at a dose of 10E-7 for 48 hr; format: functional, Homo sapiens; method in brief: as §2
[38] = test system: SK-MEL-28; experiment: Tested in vitro for antineoplastic activity against MEL-28 (human melanoma) tumor cell line; format: functional, cell-based
Method in brief: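 MEL-28 cells seeded at 2 × 10^4 cells/well in MEM–10% FCS containing graded compound concentrations. Incubated 4 days at 37 °C, 10% CO2, 98% humidity. Stained with crystal violet and inhibition judged against untreated controls, which were kept in exponential growth. Mean of duplicate wells.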

[39] = Selectivity index is the ratio of IC50 of P-388 cell line to that of HT-29; format: functional
[40] = test system: P388; experiment: Tested in vitro for antineoplastic activity against P-388 (lymphoid neoplasm from DBA/2 mouse) tumor cell line; format: functional, cell-based
Method in brief: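 P-388 cells seeded at 1 × 10^4 cells/well in MEM–10% FCS containing graded compound concentrations. Incubated 4 days at 37 °C, 10% CO2, 98% humidity. Inhibition scored by inverted microscopy against untreated controls, which were kept in exponential growth. Mean of duplicate wells.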

[41] = test system: HeLa; experiment: Tested for effect of compound on G2/M cell cycle phase and apoptosis in HeLa cells at a dose of 10E-7 for 72 hr; format: functional, Homo sapiens; method in brief: as §2

For CCn1nccc1/N=C/C1=Cc2cc3c(cc2C(c2cc(OC)c(OC)c(OC)c2)[C@@H]1C(=O)OC)OCO3 (stereo partly specified), which IC50 [1] is on record?
The IC50 was 0.96 µM.

What about the Activity [2] of the same molecule?
The Activity was 49.4%.

What about the IC50 [3] of the same molecule?
Its IC50 is 0.048 µM.

And the Activity [4]?
Its Activity is 2.1%.

What about the Activity [5] of the same molecule?
Its Activity is 23.8%.

And the Activity [6]?
Its Activity is 39.6%.

And the Activity [7]?
Its Activity is 1.8%.

What about the Activity [8] of the same molecule?
The Activity was 1.9%.

And the Activity [9]?
The Activity was 5.6%.

And the Activity [10]?
Its Activity is 1.3%.

And the Activity [11]?
Its Activity is 1.7%.

What about the Activity [12] of the same molecule?
The Activity was 2.3%.

And the Activity [13]?
The Activity was 24.1%.

What about the Activity [14] of the same molecule?
The Activity was 28.2%.

And the Activity [15]?
The Activity was 25.4%.

And the Activity [16]?
Its Activity is 9.6%.

And the Activity [17]?
Its Activity is 10.8%.

And the Activity [18]?
Its Activity is 8.1%.

What about the Activity [19] of the same molecule?
The Activity was 18.3%.

And the Activity [20]?
Its Activity is 13%.

What about the Activity [21] of the same molecule?
Its Activity is 12.3%.

And the Activity [22]?
The Activity was 18.2%.

What about the Activity [23] of the same molecule?
Its Activity is 14.1%.

What about the Activity [24] of the same molecule?
The Activity was 12.2%.

What about the Activity [25] of the same molecule?
Its Activity is 6.8%.

What about the Activity [26] of the same molecule?
The Activity was 16%.

And the Activity [27]?
Its Activity is 31.3%.

And the Activity [28]?
Its Activity is 55.6%.

What about the Activity [29] of the same molecule?
Its Activity is 49.5%.

What about the Activity [30] of the same molecule?
Its Activity is 37.7%.

And the Activity [31]?
The Activity was 56.4%.

What about the Activity [32] of the same molecule?
The Activity was 56%.

What about the Activity [33] of the same molecule?
The Activity was 60.1%.

And the Activity [34]?
The Activity was 81.5%.

What about the Activity [35] of the same molecule?
Its Activity is 21%.

What about the Activity [36] of the same molecule?
Its Activity is 24.3%.

What about the Activity [37] of the same molecule?
Its Activity is 35.6%.

What about the IC50 [38] of the same molecule?
Its IC50 is 0.96 µM.

What about the Selectivity index [39] of the same molecule?
The Selectivity index was 20.

What about the IC50 [40] of the same molecule?
The IC50 was 0.96 µM.

And the Activity [41]?
Its Activity is 44.4%.
